# VIM-2 inh: inhibitors of Pseudomonas aeruginosa VIM-2 metallo-beta-lactamase. purified VIM-2, nitrocefin hydrolysis, epi-absorbance fluorescence. inhibition, % at 5.6 µM. hit rate 0.89% among 290,000. AID 1527;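 active = inhibition above the mean of all tested compounds plus 3 SD, cutoff set per screening run, cut at about 7.5% in these data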;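 also: red hydrolysis product quenches plate fluorescence so inhibitors raise well fluorescence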
# 697 NFkB inh: inhibitors of the PMA/ionomycin-induced NF-kB reporter in 697 B cells. 697 B-cell NF-kB luciferase reporter, 16 h. inhibition, % at 4 µM. hit rate 0.33% among 330,000; in the data active = inhibition above about 35%
# aSyn UTR inh: MLPCN primary screen, SNCA 5' untranslated region; inhibition, % (tested at 7.5 µM); AID 1813; hit rate 0.82% among 300,000; alpha-synuclein 5'UTR reporter, inhibitor activity; in the data active = inhibition above about 60%;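 also: H4 neuroglioblastoma cells stably carrying SNCA 5'UTR luciferase fusion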
# Mdm2 MdmX PPI: inhibitors of human Mdm2/MdmX interaction. SaOS-2 split-luciferase Mdm2/MdmX complementation, luminescence. inhibition, % at 8 µM. hit rate 3% among 330,000;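 active = inhibition of at least 50% at 8 µM in the primary screen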
# Target sequence (O15151 whole entry, looked up): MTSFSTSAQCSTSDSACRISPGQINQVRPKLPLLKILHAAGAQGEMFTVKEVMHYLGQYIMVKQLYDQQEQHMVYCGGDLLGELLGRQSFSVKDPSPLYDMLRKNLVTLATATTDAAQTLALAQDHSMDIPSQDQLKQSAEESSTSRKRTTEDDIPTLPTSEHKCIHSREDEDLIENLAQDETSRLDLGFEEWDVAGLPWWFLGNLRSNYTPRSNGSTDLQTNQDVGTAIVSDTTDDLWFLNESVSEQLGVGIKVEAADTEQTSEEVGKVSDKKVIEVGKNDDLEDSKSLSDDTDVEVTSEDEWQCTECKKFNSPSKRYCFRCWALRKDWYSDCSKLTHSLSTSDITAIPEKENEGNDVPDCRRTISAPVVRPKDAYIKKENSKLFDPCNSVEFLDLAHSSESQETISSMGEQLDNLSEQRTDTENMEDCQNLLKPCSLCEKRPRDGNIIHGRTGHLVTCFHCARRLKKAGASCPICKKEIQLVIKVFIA
# Target sequence (Q00987 whole entry, looked up): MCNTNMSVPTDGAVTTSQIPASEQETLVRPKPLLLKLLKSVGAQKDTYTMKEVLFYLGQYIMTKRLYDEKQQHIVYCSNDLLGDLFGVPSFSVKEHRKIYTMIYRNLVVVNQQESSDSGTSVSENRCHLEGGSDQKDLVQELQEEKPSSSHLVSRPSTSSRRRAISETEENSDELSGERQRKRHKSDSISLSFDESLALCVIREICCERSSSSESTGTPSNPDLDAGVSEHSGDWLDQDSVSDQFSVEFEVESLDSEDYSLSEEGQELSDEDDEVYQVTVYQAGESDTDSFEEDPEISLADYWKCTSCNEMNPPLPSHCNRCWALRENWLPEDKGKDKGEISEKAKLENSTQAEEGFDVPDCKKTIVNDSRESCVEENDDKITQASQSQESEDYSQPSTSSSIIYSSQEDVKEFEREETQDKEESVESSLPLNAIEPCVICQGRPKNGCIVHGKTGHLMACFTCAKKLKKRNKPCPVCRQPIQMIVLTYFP
# Jurkat NFkB inh: lowers PMA/ionomycin-induced NF-kB signal in Jurkat cells. PMA/ionomycin-induced NF-kB luciferase reporter, luminescence. AID 435003. inhibition, % at 4 µM. hit rate 0.53% among 330,000; in the data active = inhibition above about 50%
# IMP-1 inh: inhibitors of Pseudomonas aeruginosa IMP-1 metallo-beta-lactamase | purified IMP-1, nitrocefin hydrolysis, epi-absorbance fluorescence | inhibition, % at 5.6 µM | hit rate 0.45% among 290,000 | AID 1556;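 active = inhibition above the mean plus 3 SD of all compounds in the same screening run, cut at about 4.5% in these data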
#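 Test system: recombinant IMP-1 enzyme, purified / Medium: HEPES buffer pH 7.1 with ZnSO4 and Brij 35 / Doses: single dose, 5.6 µM / Times: 25 °C, 15 min preincubation, 25 min reaction / Detection: Epi-absorbance via hydrolysed-nitrocefin quenching of white-plate fluorescence, 480/530 nm, EDTA stop / Evaluation: percent inhibition from optical density relative to buffer-blank wells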
# 697 NFkB conf: inhibitors of the PMA/ionomycin-induced NF-kB reporter in 697 B cells, retest; shares compounds with 697 NFkB inh; 697 B-cell NF-kB luciferase, 16 h; inhibition, % at 4 µM; hit rate 35% among 2,000; in the data active = inhibition mostly above about 28%, no sharp cut-off; inactive = mostly below about 22%
# Hits are given with their value; 0 = inactive; - = not tested or not shown. This is a sample that favours compounds with a hit; in the whole collection about 4.7% have one here.
SMILES,VIM-2 inh,697 NFkB inh,aSyn UTR inh,Mdm2 MdmX PPI,Jurkat NFkB inh,IMP-1 inh,697 NFkB conf
COc1cccc(Cn2cnc3c(sc4nc(C)cc(C)c43)c2=O)c1,0,0,0,0,0,0,-
Cc1ccc(OCC(=O)Nc2nc(-c3ccccn3)cs2)c(C)c1,-,0,0,0,0,-,-
COc1ccc(/C=C2\SC(=S)N(CCC(=O)Nc3ccc(C(=O)O)cc3)C2=O)cc1OC,0,35,0,0,0,0,31
Cc1ccc(C2=NS(=O)(=O)N(C)C(C(=O)N3CCCCC3)=C2)cc1,0,0,0,0,0,0,-
COc1ccc2c(c1OC)C(=O)OC2Nc1ccccn1 (configuration not stated),0,35.5,0,0,0,0,0
CC(=O)c1c[nH]c(C(=O)Nc2ccc(N3CCCCCC3)cc2)c1,-,40,-,0,0,-,0
CC(=O)N1CCN(C(c2ccccc2)c2ccccc2)CC1,0,-,-,0,-,0,-
Cc1noc(C)c1COc1ccc(C(=O)OCC(=O)Nc2cccc(S(=O)(=O)N3CCOCC3)c2)cc1,0,39,0,0,0,0,0
Cc1ccc(NC(=O)c2cc(S(=O)(=O)N3CCOCC3)cn2C)cc1F,0,0,0,0,0,0,-
COc1ccc(OC)c(NC(=O)COc2ccc3c(c2)CCC3)c1,-,0,-,0,0,-,-
S=c1[nH]nc(-c2ccc(Cl)cc2Cl)n1-c1ccccc1,0,0,0,0,0,0,-
O=C(Nc1cnn(Cc2ccc(F)cc2)c1)c1cc(-c2ccco2)on1,0,41.1,0,0,0,0,0
Cc1cccc(NC(=O)C2CCN(S(=O)(=O)c3cccc4nsnc34)CC2)n1,0,0,0,0,0,0,-
CCN1CCN(c2ccc(S(=O)(=O)N3CCCCC3)cc2NC(=O)/C=C/c2ccc(OC)c(OC)c2)CC1,-,0,0,0,0,-,-
COC(=O)c1cc(C(=O)c2ccc(Cl)cc2)n2c(=O)/c(=C\N(C)C)sc12,0,41.3,0,0,0,0,0
Cc1ccc(C(=O)Nc2ccc(N3CCN(S(C)(=O)=O)CC3)cc2)cc1,0,0,0,0,0,0,-
CCC1Sc2ccc(S(=O)(=O)N3CCN(c4ccccc4)CC3)cc2NC1=O (configuration not stated),0,0,0,0,0,0,-
Fc1ccc(C(c2nnnn2Cc2ccco2)N2CCN(C3CCCCC3)CC2)cc1 (configuration not stated),0,36,0,0,0,0,0
CCc1ccc2[nH]c3nc(N/N=C/c4cccc(O)c4)nnc3c2c1,0,60,0,0,0,0,76
Cc1ccc(-c2c[n+]3c(n2-c2ccccc2)SCC3)cc1,0,39,0,0,0,0,42
Cc1ccc2c(C)c(C(=O)Nc3ccc(S(N)(=O)=O)cc3)oc2c1C,0,0,0,0,0,0,-
COc1ccc(NC(=O)CCNC(=O)c2ccco2)c(OC)c1,0,0,0,0,0,0,-
O=C(O)CCc1nn2c3ccccc3n(Cc3ccccc3F)c2nc1=O,0,41,0,0,0,0,0
COc1cc2c3c(c1)c(N=NC(N)=S)c(O)n3C(C)(C)C=C2C,0,41.8,0,0,0,0,41.7
CCN(C(=O)CN1C(=O)NC(c2ccccc2)(c2ccc(C)c(C)c2)C1=O)C1CCCCC1 (configuration not stated),-,44.0,-,0,0,-,27.4
SMILES,VIM-2 inh,697 NFkB inh,aSyn UTR inh,Mdm2 MdmX PPI,Jurkat NFkB inh,IMP-1 inh,697 NFkB conf
CCN(CC)c1ccc2cc(NC(=O)CCC(=O)O)c(=O)oc2c1,0,80,120,0,0,0,72
Cc1cc(-c2ccccc2)nc2cc(C(=O)OC(C)C)nn12,0,0,0,0,0,0,-
Cc1ccc(N(C(=O)CCl)C(C(=O)NC2CCCCC2)c2cccnc2)cc1C (configuration not stated),0,-,0,-,-,0,-
COC(=O)c1sccc1-c1ccc(/C=N/OC(=O)c2cccs2)o1,0,0,0,0,0,0,-
O=C(NNC(=O)c1ccccc1O)c1ccc(Cl)c(S(=O)(=O)N2CCc3ccccc32)c1,-,85,0,0,0,-,97
CS(=O)(=O)c1ccc2nc(NC(=O)Cc3ccccc3)sc2c1,0,0,0,0,0,0,-
COc1cccc(/C=N/Nc2nnc3c(n2)[nH]c2ccccc23)c1OC,0,0,0,0,0,0,-
C=CCC1NS(=O)(=O)OCC1C(C)C (configuration not stated),0,0,0,0,0,0,-
Fc1ccc(-c2nnc3ccc(N4CCCC4)nn23)cc1,0,0,0,0,0,0,-
Cc1ccc(OCC(=O)OCc2nc3scc(-c4ccccc4)c3c(=O)[nH]2)cc1C,-,0,0,0,0,-,-
COc1ccc(NC(=O)CSc2nc(N)cc(N)n2)cc1S(=O)(=O)N1CCCCC1,-,0,-,0,0,-,-
O=C(CSc1ncnc2c1cnn2-c1ccccc1)NCC1CCCO1 (configuration not stated),-,0,0,0,0,-,-
COc1ccc(-c2csc(N3C(=N)SCC3=O)n2)cc1,0,0,0,0,0,0,0
Cc1ccc(C(=O)Nc2cccc(C(=O)NCc3ccccc3)c2)o1,0,36,0,0,0,0,0
CCSC1=C(C#N)C(c2ccc(Cl)cc2)C2=C(CCCC2=O)N1 (configuration not stated),0,35,0,0,0,0,0
O=C(COC(=O)CCC(=O)c1cccs1)Nc1ccccc1C(F)(F)F,-,0,-,0,0,-,-
O=C1CC(c2ccc3c(c2)OCO3)CN1 (configuration not stated),0,38,0,0,0,0,0
Cc1ccccc1-c1nnc(SCC(=O)N(C)C2CCS(=O)(=O)C2)n1C (configuration not stated),-,0,-,0,0,-,-
CCCCN(C)S(=O)(=O)c1ccc(C(=O)N(CCN(C)C)c2nc3ccc(C)cc3s2)cc1,0,0,0,0,0,0,-
CC(OC(=O)c1nsc(Cl)c1Cl)C(=O)NC(C)(C)C (configuration not stated),0,0,0,0,0,0,-
CC1CCc2c(sc3ncnc(NCCN4CCOCC4)c23)C1 (configuration not stated),-,0,0,0,0,-,-
CCCCn1c2c(c(=N)c3ccccc31)CCC2,0,44.3,0,0,0,0,46.4
CCCC1CCC(C(=O)n2nc(N)c3cc4ccc(OC)cc4nc32)CC1 (configuration not stated),0,0,0,0,0,0,-
COc1ccc(CCNC(=O)c2cc(-c3ccco3)on2)cc1OC,0,49.6,0,0,0,0,0
COc1ccc(/C=C2\SC(=S)N(CCC(=O)Nc3cccc(O)c3)C2=O)cc1OC,0,37,0,0,0,0,0
CC1(C)NC(=O)N(CC(=O)OCC(=O)c2ccc(Cl)s2)C1=O,-,0,-,0,0,-,-

# Screening results (PubChem BioAssay)
